The source of these data is ChEMBL document CHEMBL2016541, “Synthesis and biological evaluation of isoxazolo[4,5-d]pyridazin-4-(5H)-one analogues as potent anti-inflammatory agents” (Bioorg Med Chem, 2012).

Each structure is given as a SMILES string.

The subject of series [1] is Rattus norvegicus. The series can be described thus: Ulcerogenic activity in rat assessed as ulcer index at 0.14 mmol/kg, po after 6 hrs. In kind it is toxicity, organism-based. Conditions: in vivo. The essentials: (§1)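 Rats fasted 24 h (water allowed), then dosed orally with 0.14 mmol/kg in 1.0 mL 1% methylcellulose; vehicle controls given. Euthanized by CO2 at 6 h. Stomachs opened along the greater curvature, rinsed, and ulcers measured under magnifier lenses. UI = summed ulcer length (mm) per stomach averaged over 4 rats; mean ± SEM; one-way ANOVA with Holm–Sidak.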

Series [2] is described as follows: Inhibition of potato 5-LOX by EIA. Details: species or system Solanum tuberosum. Summed up:
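Potato 5-LOX activity measured with an enzyme immunoassay (LOX assay kit). Mean of two determinations; deviation from the mean <10%.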

Series [3] addresses T1, Prostaglandin G/H synthase 2 (Homo sapiens, UniProt P35354).
T1 sequence (P35354 whole entry): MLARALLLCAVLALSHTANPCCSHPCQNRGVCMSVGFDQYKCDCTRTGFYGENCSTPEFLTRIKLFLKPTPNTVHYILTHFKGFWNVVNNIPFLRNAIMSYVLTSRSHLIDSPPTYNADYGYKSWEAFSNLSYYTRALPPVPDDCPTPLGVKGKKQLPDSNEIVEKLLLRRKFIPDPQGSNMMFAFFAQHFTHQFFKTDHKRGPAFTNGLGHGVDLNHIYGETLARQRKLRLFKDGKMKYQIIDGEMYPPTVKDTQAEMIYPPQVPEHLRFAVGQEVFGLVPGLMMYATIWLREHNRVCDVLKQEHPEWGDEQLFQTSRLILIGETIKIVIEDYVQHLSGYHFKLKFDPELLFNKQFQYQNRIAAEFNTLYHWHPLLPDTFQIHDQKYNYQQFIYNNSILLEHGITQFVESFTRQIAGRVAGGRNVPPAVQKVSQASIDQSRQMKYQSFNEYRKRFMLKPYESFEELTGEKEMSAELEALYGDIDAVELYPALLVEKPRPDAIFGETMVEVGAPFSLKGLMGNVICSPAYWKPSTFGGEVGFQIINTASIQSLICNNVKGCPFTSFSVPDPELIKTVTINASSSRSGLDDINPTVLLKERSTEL
The series can be described thus: Inhibition of human recombinant COX2 by fluorescence assay.

Series [4] has as its system Rattus norvegicus. The series can be described thus: Antiinflammatory activity in rat assessed as inhibition of carrageenan-induced rat paw oedema at 0.14 mmol/kg, po after 3 hrs. The class given is functional. Summed up:
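Carrageenan-induced paw edema in rats. Compounds given orally, suspended in 1% aqueous methylcellulose. Test compounds dosed at 0.14 mmol, equivalent to 30 mg/kg ibuprofen. Mean ± SEM, n = 4.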
(Carrageenan injected into the paw causes an acute inflammation.)

The subject of series [5] is Rattus norvegicus. Description: Antiinflammatory activity in rat assessed as inhibition of carrageenan-induced rat paw oedema at 30 mg/kg, po after 3 hrs. In kind it is functional. Summed up: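 Carrageenan-induced paw edema in rats. Compounds given orally, suspended in 1% aqueous methylcellulose. Test compounds dosed at 0.14 mmol, equivalent to 30 mg/kg ibuprofen. […] Mean ± SEM, n = 4.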

Series [6] concerns Rattus norvegicus. Description: Ulcerogenic activity in rat assessed as ulcer index at 30 mg/kg, po after 6 hrs. The class given is toxicity, organism-based. Further details: dose 30 mg/kg, route oral. The following applies: in vivo. The essentials: as §1

For the compound `Cc1noc2c(Cc3ccccc3)nn(Cc3nnc(Nc4ccccc4)s3)c(=O)c12`, in the series on Rattus norvegicus [1], the UI was 0.5 mm.

As a reminder, the IC50 is the point on the concentration scale where inhibition reaches its midpoint. For the compound `CCNc1nnc(Cn2nc(Cc3ccccc3)c3onc(C)c3c2=O)s1`, the IC50 is 72.8 µM in series [2] and above 100 µM in series [3].

One may read the inhibition in vivo as the share of the control response that was lost under treatment. As to `CCn1c(Cn2nc(Cc3ccc([N+](=O)[O-])cc3)c3onc(C)c3c2=O)n[nH]c1=S`, the IC50 in series [2] came out at 14.8 µM; in series [3], 9.2 µM. In addition, in the series with Rattus norvegicus [1], the UI was 0 mm. Moreover, the inhibition in vivo at 140 µmol/kg in the series on Rattus norvegicus [4] came out at 38%.

Compound `O=C(O)/C=C/c1ccc(O)c(O)c1` [CAFFEIC ACID] had an IC50 in series [2] of 4 µM.

In the case of `Cc1noc2c(Cc3ccccc3)nn(Cc3n[nH]c(=S)n3-c3ccccc3)c(=O)c12`, the IC50 in series [2] is 45.1 µM; in series [3] it was above 100 µM.

Turning to `CC(C)Cc1ccc(C(C)C(=O)O)cc1` (stereo not drawn) [IBUPROFEN], the inhibition in vivo at 30 mg/kg in the series on Rattus norvegicus [5] is 18.5%. In addition, in the series with Rattus norvegicus [6], the UI was 7 mm.

On to `Cc1noc2c(Cc3ccc([N+](=O)[O-])cc3)nn(Cc3n[nH]c(=S)n3C)c(=O)c12`, for which the UI with Rattus norvegicus [1] was 0.25 mm.

As for `CC(c1cc2ccccc2s1)N(O)C(N)=O` (stereo not drawn) [ZILEUTON], the IC50 in series [2] was 1.1 µM.

Take `CNc1nnc(Cn2nc(Cc3ccc([N+](=O)[O-])cc3)c3onc(C)c3c2=O)s1`: in the series on Rattus norvegicus [1], the UI came to 0.75 mm.

In the case of `COc1ccc(Cc2nn(Cc3n[nH]c(=S)n3C)c(=O)c3c(C)noc23)cc1`, the UI in the series on Rattus norvegicus [1] worked out at 0.25 mm.

Regarding `CCn1c(Cn2nc(Cc3ccc(OC)cc3)c3onc(C)c3c2=O)n[nH]c1=S`, the IC50 turned out to be 8.6 µM in series [2] and 2.2 µM in series [3].

Regarding `COc1ccc(Cc2nn(Cc3nnc(Nc4ccccc4)s3)c(=O)c3c(C)noc23)cc1`, the IC50 is 46.2 µM in series [2] and above 100 µM in series [3].

With `Cc1noc2c(Cc3ccc([N+](=O)[O-])cc3)nn(Cc3n[nH]c(=S)n3-c3ccccc3)c(=O)c12`, the IC50 is 16.5 µM in series [2] and above 100 µM in series [3].

Take `COc1ccc(Cc2nn(Cc3n[nH]c(=S)n3-c3ccccc3)c(=O)c3c(C)noc23)cc1`: the UI with Rattus norvegicus [1] is 0 mm.
